Assay results taken from PMC11261775 (eBioMedicine, 2024).

Legend:
[1] = tested on: prostate cancer cells (C4-2, CWR22Rv1, PC-3, DU145); assay: Cell viability assay, AR-positive and AR-negative prostate cancer cells; format: cell-based; details: 48 h treatment
Method in brief: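 Cells were seeded in 96-well plates in multiple wells and allowed to adhere. They were then exposed for 48 h to graded concentrations of test compound, nano vehicle (Se nanoparticles without peptide) or free peptide. CCK-8 reagent was added for 2 h, then absorbance was read at 450 nm. Data were normalised to the untreated group and given as mean ± SD.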

p300 = p300 (Homo sapiens, UniProt Q09472); assay: Immunoblotting of p300 degradation in prostate cancer cells; format: cell-based; details: for p300 degradation in prostate cancer cells: immunoblot, 24 h
Method in brief: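 AR-positive and AR-negative prostate cancer cells were exposed for 24 h to a range of concentrations of the test compound (Se-nanoparticle-loaded peptide PROTAC). Cells were PBS-washed three times before harvest and lysates were immunoblotted for p300. Secondary antibody was applied for 1 h at room temperature, with 3 × 5 min TBST washes. Detection was by ECL chemiluminescence.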

p53 = assay: Immunoblotting of p53 and downstream proteins; format: cell-based; details: C4-2 and CWR22Rv1 cells, 1μM
Method in brief: (§1)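 Drug treatment lasted 24 h unless otherwise stated. Cells were PBS-washed, lysed, and lysates spun at 13,000×g for 15 min at 4 °C, then BCA-quantified and boiled 5 min. Equal protein was run on 6–10% Tris-glycine SDS-PAGE and transferred to PVDF. Membranes were blocked 1 h in 5% milk, incubated with primary antibody (in 3% BSA/TBST) overnight at 4 °C, then secondary antibody 1 h at room temperature. Detection was by ECL.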

C4-2 and PC-3 cells = assay: Apoptosis detection by flow cytometry; format: cell-based, human; details: high concentrations, 24 h
Method in brief: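 Cells were plated at 3 × 10⁵ cells/ml in 6-well plates. Treatment ran 24 h with test compound alongside untreated, nano vehicle and free peptide controls. Cells were harvested, stained with an apoptosis detection kit per its protocol and analysed on a FACSCalibur flow cytometer.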

CWR22Rv1 xenografts = assay: CWR22Rv1 xenograft mouse model; format: in vivo, BALB/c nude mice
Method in brief: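 Thirty-five male 4-week-old BALB/c nude mice were randomised into 7 groups of 5. Each received 6 × 10⁶ 22Rv1 cells mixed 1:1 with Matrigel, injected s.c. into the right shoulder. After tumours formed, dosing was i.p. every other day for 21 days, with reference agents also at 5 mg/kg. Volume was calculated as length × width²/2. Tumours went to H&E or IHC, scored as intensity (0–3) × positive-cell percentage grade (1–4).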

[2] = tested on: prostate cancer cells (PC-3, DU145, C4-2, CWR22Rv1); assay: Colony formation assay; format: cell-based; details: 20 days treatment
Method in brief: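 Cells were plated in 6-well plates and allowed to attach for 48 h. They were then treated with graded concentrations of test compound for 20 days. Wells were PBS-washed, fixed 30 min in 4% paraformaldehyde and stained 30 min with 0.1% crystal violet. Colonies were counted from images.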

NE1.3 and H660 cells = assay: Apoptosis detection by flow cytometry; format: cell-based; details: 24 h
Method in brief: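 NE1.3 cells were grown in medium with 10% androgen-removed FBS. H660 cells were grown in RPMI 1640 with 5% FBS, insulin, transferrin, selenite, hydrocortisone, β-estradiol and 4 mM final L-glutamine. Cells were seeded at 3 × 10⁵ cells/ml in 6-well plates and exposed for 24 h to test compound, untreated, nano vehicle or peptide controls. They were processed with an apoptosis detection kit per protocol and analysed on a FACSCalibur flow cytometer.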

[3] = molecular target: p300/MDM2 binding in 293T cells (Homo sapiens, UniProt Q00987+Q09472); assay: Co-immunoprecipitation of p300 and MDM2; format: cell-based; details: 293T cells transfected with HA-p300 or Flag-MDM2
Method in brief: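 293T cells were transfected with HA-p300 or Flag-MDM2 plasmids. They were lysed 15 min on ice in IP buffer with protease and phosphatase inhibitors, then spun at 13,000×g for 15 min at 4 °C. Supernatants were incubated with anti-HA agarose beads for 12 h at 4 °C, with or without test compound. Beads were washed, boiled 5 min in loading buffer and analysed by Western blot.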

prostate cancer cells [4] = assay: Cell internalization by confocal microscopy and flow cytometer; format: cell-based; details: 500 nM rhodamine-labeled drug
Method in brief: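 C4-2 cells were incubated with 500 nM rhodamine-labelled test compound, and nuclei were stained with DAPI. Imaging was by confocal microscopy, with identical excitation wavelength and detector gain for all images.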

[5] = Biodistribution by fluorescence imaging; format: in vivo, mice; details: rhodamine-labeled drug, i.p., PC-3 xenograft models, 0-72 h
Method in brief: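 Tumour-bearing mice received rhodamine B-labelled test compound i.p., with injections timed to give exposures of 0, 12, 24, 48 and 72 h. Mice were then euthanised. Heart, liver, spleen, lungs and kidneys were excised and imaged at once on a small-animal in vivo fluorescence system. Distribution was scored by fluorescence intensity.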

PC-3 xenografts = assay: PC-3 xenograft mouse model; format: in vivo, BALB/c nude mice
Method in brief: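 Twenty-five male 4-week-old BALB/c nude mice were randomised into 5 groups of 5 and received 8 × 10⁶ PC-3 cells s.c. into the right shoulder. Dosing began once tumours reached about 200 mm³, about 3 weeks later. Mice received PBS, peptide control, nano vehicle, test compound or a reference inhibitor at 5 mg/kg i.p. every other day for 18 days. Volume was calculated as length × width²/2. Tumours and organs went to H&E, Ki-67 and TUNEL staining. Mean ± SD, t-test.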

CBP = CBP (Homo sapiens, UniProt Q92793); assay: Immunoblotting of CBP in prostate cancer cells; format: cell-based; details: immunoblot
Method in brief: as §1

prostate cancer cells [6] = assay: Wound healing and transwell invasion assays; format: cell-based; details: wound healing 24 h and 48 h; transwell 36 h
Method in brief: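 For wound healing, confluent PC3 and DU145 monolayers were scratched with a 200 μl tip and rinsed with PBS. Test compound was added in serum-free medium, and wounds were photographed at 24 h and 48 h.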

[7] = molecular target: rhodamine-labeled peptide p300 PROTAC drug; assay: fluorescence polarisation

p300, sequence (Q09472 whole entry): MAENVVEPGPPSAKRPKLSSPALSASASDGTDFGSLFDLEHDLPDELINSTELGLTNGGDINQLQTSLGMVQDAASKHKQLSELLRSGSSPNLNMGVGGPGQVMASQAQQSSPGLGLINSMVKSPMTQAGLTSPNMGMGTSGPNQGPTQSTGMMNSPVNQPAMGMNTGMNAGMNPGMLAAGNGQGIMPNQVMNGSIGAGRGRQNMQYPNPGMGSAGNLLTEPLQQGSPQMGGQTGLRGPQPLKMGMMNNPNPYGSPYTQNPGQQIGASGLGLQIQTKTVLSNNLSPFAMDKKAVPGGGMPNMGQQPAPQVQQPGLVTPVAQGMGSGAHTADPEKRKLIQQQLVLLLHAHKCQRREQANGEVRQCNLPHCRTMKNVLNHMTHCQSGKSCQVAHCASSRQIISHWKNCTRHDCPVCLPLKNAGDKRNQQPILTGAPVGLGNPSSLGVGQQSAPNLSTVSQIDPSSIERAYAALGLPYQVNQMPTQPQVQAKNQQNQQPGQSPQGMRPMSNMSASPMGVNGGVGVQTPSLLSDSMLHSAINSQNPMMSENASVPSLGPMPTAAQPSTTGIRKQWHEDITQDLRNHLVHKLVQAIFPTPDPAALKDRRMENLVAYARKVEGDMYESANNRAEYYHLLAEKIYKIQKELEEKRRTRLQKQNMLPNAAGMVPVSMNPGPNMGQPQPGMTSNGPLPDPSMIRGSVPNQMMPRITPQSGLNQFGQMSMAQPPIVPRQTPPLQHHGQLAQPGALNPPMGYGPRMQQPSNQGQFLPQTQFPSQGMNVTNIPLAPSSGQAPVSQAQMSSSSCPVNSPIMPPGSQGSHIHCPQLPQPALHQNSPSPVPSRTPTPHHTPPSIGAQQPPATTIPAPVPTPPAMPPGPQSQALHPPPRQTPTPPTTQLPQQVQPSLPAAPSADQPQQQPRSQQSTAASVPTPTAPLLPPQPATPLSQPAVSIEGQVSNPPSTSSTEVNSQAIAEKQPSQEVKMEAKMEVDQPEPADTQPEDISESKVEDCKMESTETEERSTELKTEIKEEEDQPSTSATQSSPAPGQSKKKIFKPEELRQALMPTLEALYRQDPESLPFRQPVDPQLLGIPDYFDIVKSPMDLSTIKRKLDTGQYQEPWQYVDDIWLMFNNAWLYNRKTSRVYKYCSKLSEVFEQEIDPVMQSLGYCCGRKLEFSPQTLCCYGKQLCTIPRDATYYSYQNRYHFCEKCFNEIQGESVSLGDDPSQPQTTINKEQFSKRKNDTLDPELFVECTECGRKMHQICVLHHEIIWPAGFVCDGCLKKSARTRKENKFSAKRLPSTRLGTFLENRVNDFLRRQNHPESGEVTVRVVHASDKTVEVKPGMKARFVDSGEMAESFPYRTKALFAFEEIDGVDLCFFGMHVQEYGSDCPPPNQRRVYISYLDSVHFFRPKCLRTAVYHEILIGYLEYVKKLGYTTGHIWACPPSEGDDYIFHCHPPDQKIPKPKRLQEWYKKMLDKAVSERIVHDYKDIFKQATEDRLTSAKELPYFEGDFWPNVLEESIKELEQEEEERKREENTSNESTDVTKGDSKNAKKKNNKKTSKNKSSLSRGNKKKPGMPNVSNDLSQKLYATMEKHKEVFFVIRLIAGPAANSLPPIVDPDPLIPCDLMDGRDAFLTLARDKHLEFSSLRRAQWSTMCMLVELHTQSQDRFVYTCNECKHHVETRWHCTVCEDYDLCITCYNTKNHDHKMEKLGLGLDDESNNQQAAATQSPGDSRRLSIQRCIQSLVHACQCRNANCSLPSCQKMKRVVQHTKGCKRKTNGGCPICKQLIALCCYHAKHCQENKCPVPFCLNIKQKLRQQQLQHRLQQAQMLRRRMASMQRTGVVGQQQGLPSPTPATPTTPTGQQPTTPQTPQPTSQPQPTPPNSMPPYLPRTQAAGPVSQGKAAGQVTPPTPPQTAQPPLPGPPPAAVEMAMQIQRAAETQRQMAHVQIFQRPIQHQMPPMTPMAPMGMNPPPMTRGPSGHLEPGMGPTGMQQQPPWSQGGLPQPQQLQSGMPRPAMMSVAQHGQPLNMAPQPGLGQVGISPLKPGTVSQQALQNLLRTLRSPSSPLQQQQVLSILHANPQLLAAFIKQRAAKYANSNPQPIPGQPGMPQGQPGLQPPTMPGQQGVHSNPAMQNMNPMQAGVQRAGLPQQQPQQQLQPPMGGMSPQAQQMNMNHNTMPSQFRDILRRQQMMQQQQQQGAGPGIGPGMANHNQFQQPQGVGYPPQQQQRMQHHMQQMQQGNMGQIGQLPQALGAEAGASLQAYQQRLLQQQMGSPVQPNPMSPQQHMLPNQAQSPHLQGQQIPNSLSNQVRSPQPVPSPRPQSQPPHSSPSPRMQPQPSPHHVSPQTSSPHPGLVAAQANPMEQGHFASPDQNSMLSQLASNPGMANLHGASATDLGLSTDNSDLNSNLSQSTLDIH
CBP, sequence (Q92793 whole entry): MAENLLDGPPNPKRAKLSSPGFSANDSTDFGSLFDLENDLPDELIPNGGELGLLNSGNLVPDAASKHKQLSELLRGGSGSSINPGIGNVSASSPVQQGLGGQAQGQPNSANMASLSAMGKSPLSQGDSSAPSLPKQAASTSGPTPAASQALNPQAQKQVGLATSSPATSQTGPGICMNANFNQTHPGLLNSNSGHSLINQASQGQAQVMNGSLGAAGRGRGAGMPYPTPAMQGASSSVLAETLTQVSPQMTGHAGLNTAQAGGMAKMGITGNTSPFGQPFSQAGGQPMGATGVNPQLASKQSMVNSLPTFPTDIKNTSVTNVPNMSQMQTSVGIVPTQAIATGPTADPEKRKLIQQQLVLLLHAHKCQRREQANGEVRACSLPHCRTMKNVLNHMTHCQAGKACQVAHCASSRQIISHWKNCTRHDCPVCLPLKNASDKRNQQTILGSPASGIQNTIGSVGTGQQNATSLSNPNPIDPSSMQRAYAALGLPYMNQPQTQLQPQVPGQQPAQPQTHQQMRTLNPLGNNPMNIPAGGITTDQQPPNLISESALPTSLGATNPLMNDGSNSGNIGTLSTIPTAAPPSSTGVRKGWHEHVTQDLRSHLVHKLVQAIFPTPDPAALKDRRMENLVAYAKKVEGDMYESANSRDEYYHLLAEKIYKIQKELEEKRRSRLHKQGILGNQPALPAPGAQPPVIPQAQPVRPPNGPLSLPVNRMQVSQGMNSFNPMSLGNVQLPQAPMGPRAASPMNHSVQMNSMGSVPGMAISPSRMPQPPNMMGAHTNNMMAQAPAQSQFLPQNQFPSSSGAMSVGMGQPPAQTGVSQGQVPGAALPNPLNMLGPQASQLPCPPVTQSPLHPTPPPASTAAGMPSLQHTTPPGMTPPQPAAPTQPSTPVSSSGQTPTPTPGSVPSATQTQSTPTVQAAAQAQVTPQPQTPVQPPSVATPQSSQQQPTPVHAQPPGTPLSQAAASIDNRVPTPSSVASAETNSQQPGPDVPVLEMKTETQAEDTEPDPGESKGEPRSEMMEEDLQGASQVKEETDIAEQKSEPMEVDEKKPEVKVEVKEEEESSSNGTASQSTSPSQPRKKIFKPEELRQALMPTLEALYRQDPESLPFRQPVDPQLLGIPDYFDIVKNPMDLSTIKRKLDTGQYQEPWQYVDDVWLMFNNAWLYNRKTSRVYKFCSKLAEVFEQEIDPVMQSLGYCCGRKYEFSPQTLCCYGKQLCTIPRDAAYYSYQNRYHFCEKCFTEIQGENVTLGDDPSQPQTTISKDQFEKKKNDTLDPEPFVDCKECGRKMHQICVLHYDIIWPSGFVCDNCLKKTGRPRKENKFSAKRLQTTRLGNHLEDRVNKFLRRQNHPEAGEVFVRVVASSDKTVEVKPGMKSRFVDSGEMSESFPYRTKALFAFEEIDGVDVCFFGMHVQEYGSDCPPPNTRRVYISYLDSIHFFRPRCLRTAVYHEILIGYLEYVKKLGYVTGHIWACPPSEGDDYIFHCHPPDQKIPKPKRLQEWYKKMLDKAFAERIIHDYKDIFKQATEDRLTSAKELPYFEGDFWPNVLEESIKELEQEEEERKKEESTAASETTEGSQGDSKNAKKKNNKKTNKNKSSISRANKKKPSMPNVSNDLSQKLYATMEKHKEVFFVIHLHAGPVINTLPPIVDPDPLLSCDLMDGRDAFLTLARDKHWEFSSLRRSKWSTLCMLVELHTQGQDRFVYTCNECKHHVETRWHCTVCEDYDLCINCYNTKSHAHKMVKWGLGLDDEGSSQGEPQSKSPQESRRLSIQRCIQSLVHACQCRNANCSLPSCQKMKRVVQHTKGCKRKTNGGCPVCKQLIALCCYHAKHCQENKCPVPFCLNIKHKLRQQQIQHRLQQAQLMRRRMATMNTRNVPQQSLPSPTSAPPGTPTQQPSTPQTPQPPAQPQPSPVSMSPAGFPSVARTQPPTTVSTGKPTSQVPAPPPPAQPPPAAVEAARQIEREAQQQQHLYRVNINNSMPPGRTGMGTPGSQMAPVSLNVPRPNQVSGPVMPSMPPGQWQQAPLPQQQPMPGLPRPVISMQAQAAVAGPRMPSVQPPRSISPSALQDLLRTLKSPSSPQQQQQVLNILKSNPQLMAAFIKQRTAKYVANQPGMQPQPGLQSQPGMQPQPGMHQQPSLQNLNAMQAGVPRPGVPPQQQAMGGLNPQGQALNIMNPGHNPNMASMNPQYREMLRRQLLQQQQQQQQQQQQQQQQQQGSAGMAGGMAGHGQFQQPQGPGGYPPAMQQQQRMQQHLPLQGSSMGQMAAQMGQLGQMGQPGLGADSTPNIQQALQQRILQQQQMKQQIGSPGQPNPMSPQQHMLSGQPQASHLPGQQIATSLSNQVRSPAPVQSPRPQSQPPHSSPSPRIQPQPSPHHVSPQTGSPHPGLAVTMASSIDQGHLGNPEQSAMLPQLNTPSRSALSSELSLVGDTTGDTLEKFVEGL

Q: Which “Toxicity in prostate cancer cells (cell viability)” value [1] does the source give for “CPWIWDGDNKDDNSTDGGGSGGGTSFEQFWAWLWP [free peptide control]” here?
A: The value was “no toxicity”.

Q: What does the source list for “CPWIWDGDNKDDNSTDGGGSGGGTSFEQFWAWLWP [p300 PROTAC drug]”?
A: Concentration eliminating the p300 protein (p300; different prostate cancer cell lines): under 1 μM; p300 degradation in prostate cancer cells (p300): effectively degraded p300; Protein level of p53 and downstream proteins (p53): effectively increased the protein level of p53 and its downstream proteins; Apoptosis induction, AR-positive and AR-negative cell lines (C4-2 and PC-3 cells): effectively induced apoptosis; Effect on CWR22Rv1 tumor growth (CWR22Rv1 xenografts; 5 mg/kg i.p. every other day for 21 days, n = 5 per group): significant efficacy in vivo; IHC of CWR22Rv1 tumors (p300, AR, Ki-67, TUNEL) (CWR22Rv1 xenografts; 5 mg/kg i.p., n = 5): effectively degraded the p300, AR and Ki-67, and effectively induced the increase of tumor apoptosis; Efficacy relative to comparator drugs, CWR22Rv1 model (CWR22Rv1 xenografts; all at 5 mg/kg i.p. every other day): better efficacy compared with I-CBP112, dCBP-1, and JQAD1; Colony formation [2]: effectively inhibited colony formation; Apoptosis induction, NEPC cells (NE1.3 and H660 cells): effectively induced apoptosis; Binding of p300 to MDM2 in presence of drug [3]: significantly enhanced; Cell internalization (prostate cancer cells [4]): internalization of the p300 PROTAC drug in a time-dependent manner; Biodistribution [5]: accumulated within the tumor; Effect on PC-3 tumor growth (PC-3 xenografts; 5 mg/kg i.p. every 2 days for 18 days, n = 5 per group): significant efficacy in vivo; Efficacy relative to I-CBP112, PC-3 model (PC-3 xenografts; same dose, 5 mg/kg): better efficacy compared to small molecular p300/CBP inhibitor I-CBP112 at the same dose; Reduction of CBP in prostate cancer cells (CBP): notably weaker compared to its effect on p300; Migration and invasion (prostate cancer cells [6]): effectively inhibit the migration and invasion

Q: With JQAD1 [reference compound] as the substance, how does the “p300 degradation in prostate cancer cells” value (p300) read?
A: The value was “poor performance”.

Q: With “MDM2 N-terminal domain (domain or fragment)” as the substance, how does the Kd [7] read?
A: Its Kd is 101 nM.

Q: For p300 CH1 domain (domain or fragment), which Kd [7] is on record?
A: The Kd was 78.3 nM.
